“And” between values parts separate entries of the source, which are not always exact repeats. Equal values may be shown once. Marks after values point to notes of the source that are not given here.
Legend:
mammalian cells = details: mRNA capped with the analog; cited from earlier work
S. pombe Dcp1/2 complex = test: Decapping assay of short capped transcripts with SpDcp1/2; assay type: biochemical, Schizosaccharomyces pombe; details: 34 nt RNA capped with the analog, SpDcp1/2 complex, 30°C
How it was run: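 Short 34-nt capped RNAs were transcribed with […] from EcoRI-linearized pSP-luc+. NTPs were 0.1 mM final and cap dinucleotide 0.5 mM final, for 45 min at 37°C, then DNase-treated and column-purified. 20 ng RNA was digested with 50 or 200 nM S. pombe Dcp1/2 in 10 mM Hepes pH 7.5, 100 mM KOAc, 2 mM Mg(OAc)2, 2 mM DTT at 30°C. No-enzyme controls were run. Products were separated on 15% PAGE/7 M urea with SYBR Gold. Decapping % is upper-band loss over upper plus lower bands, mean ± SD of two experiments.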

[1] = system: rabbit reticulocyte lysates (RRLs); test: Translation efficiency of capped luciferase mRNA in RRL; assay type: biochemical; details: for relative cap-dependent translation efficiency: ApppG-capped mRNA translation subtracted before normalization to m^7GpppG; for relative translation efficiency: luciferase mRNA capped with the analog, normalized to m^7GpppG-capped mRNA
How it was run: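 Capped, polyadenylated luciferase mRNAs were made with SP6 polymerase from a PCR template, then DNase-treated and purified. Flexi RRL (40% lysate, 0.01 mM amino acids, 1 mM Mg acetate, 190 mM K acetate) was preincubated 60 min at 30°C, then translated 60 min at 30°C with four mRNA concentrations. Luminescence versus mRNA was linearly fitted and normalized to m7GpppG-capped mRNA, optionally after subtracting ApppG-capped mRNA. Means are from 2–3 repeats of each of two mRNA syntheses.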

mouse eIF4E = details: 20°C, cited from earlier work; for ΔG°: Gibbs free energy of binding; for KAS (cap–eIF4E): equilibrium association constant, mouse eIF4E

Compound | mRNA half-life (mammalian cells) | Decapping % 5 min (S. pombe Dcp1/2 complex) | Decapping % 15 min (S. pombe Dcp1/2 complex) | Decapping % 30 min (S. pombe Dcp1/2 complex) | relative cap-dependent translation efficiency [1] | relative translation efficiency [1] | ΔG° (mouse eIF4E) | KAS (cap–eIF4E) (mouse eIF4E)
CO[C@@H]1[C@H](O)[C@@H](COP(=O)([O-])OP(O)(=S)OP(=O)(O)OC[C@H]2O[C@@H](n3cnc4c(=O)[nH]c(N)nc43)[C@H](O)[C@@H]2O)O[C@H]1[n+]1cn(C)c2c(=O)[nH]c(N)nc21 (single isomer, unassigned) [m2^7,2′-OGppSpG D1, m2^7,2′-OGppSpG] | 3.08 ± 0.333 h | 47.5 ± 9.0% | 56.1 ± 11.5% | 60.9 ± 12.1% | 2.27 ± 0.10 | 2.07 ± 0.18 | −10.23 ± 0.02^a kcal·mol^−1 | 43.1 ± 1.4 μM^−1 and 43.1 ± 1.4^a μM^−1
C[n+]1cn(C2OC(COP(=O)(O)OP(=O)(O)OP(=O)(O)OP(=O)(O)OP(=O)(O)OCC3OC(n4cnc5c(=O)[nH]c(N)nc54)C(O)C3O)C(O)C2O)c2nc(N)[nH]c(=O)c21 (stereo not drawn) [m^7Gp5G] | – | – | – | – | – | – | −11.71 ± 0.06^b kcal·mol^−1 | 543 ± 55^b μM^−1
CO[C@@H]1[C@H](O)[C@@H](COP(=O)(O)OP(=O)([O-])OP(=O)(O)OP(=O)(O)OC[C@H]2O[C@@H](n3cnc4c(=O)[nH]c(N)nc43)[C@H](O)[C@@H]2O)O[C@H]1n1c[n+](C)c2c(O)nc(N)nc21 [m2^7,2′-OGppppG] | – | 73.4 ± 7.6% | 78.4 ± 9.4% | 82.9 ± 11.3% | 1.94 ± 0.56 | 1.79 ± 0.43 | −10.73 ± 0.04^b kcal·mol^−1 | 99.8 ± 6.0^b μM^−1
CO[C@H]1[C@@H](O)[C@H]([n+]2cn(C)c3c(=O)[nH]c(N)nc32)O[C@@H]1COP(=O)([O-])OP(=O)(O)OP(=O)(O)OC[C@H]1O[C@@H](n2cnc3c(=O)[nH]c(N)nc32)[C@H](O)[C@@H]1O [m2^7,3′-OGpppG] | – | – | – | – | 1.99 ± 0.81 | 1.83 ± 0.64 | −9.40 ± 0.02^a kcal·mol^−1 | 10.2 ± 0.3^a μM^−1
CO[C@@H]1[C@H](O)[C@@H](COP(=O)([O-])OP(O)(=S)OP(=O)(O)OC[C@H]2O[C@@H](n3cnc4c(=O)[nH]c(N)nc43)[C@H](O)[C@@H]2O)O[C@H]1[n+]1cn(C)c2c(=O)[nH]c(N)nc21 (single isomer, unassigned) [m2^7,2′-OGppSpG D2, m2^7,2′-OGppSpG] | 4.28 ± 0.067 h | 47.3 ± 10.6% | 51.4 ± 15.6% | 57.4 ± 10.7% | 2.83 ± 0.26 | 2.54 ± 0.66 | −9.77 ± 0.07^a kcal·mol^−1 | 19.3 ± 2.2^a μM^−1
Nc1nc2c(ncn2[C@@H]2O[C@H](COP(=O)(O)OP(=O)(O)OP(=O)(O)OC[C@H]3O[C@@H](n4cnc5c(N)ncnc54)[C@H](O)[C@@H]3O)[C@@H](O)[C@H]2O)c(=O)[nH]1 [ApppG] | – | – | – | – | 0.00 | 0.16 ± 0.04 | – | –
m2^7,2′-OGpppSpG [m2^7,2′-OGpppSpG D1D2] | – | 72.7 ± 1.9% | 78.3 ± 1.0% | 79.5 ± 3.5% | – | – | −10.99 ± 0.01^c kcal·mol^−1 | 158 ± 2^c μM^−1
CO[C@@H]1[C@H](O)[C@@H](COP(=O)(O)OP(=O)([O-])OP(=O)(O)OC[C@H]2O[C@@H](n3cnc4c(=O)[nH]c(N)nc43)[C@H](O)[C@@H]2O)O[C@H]1n1c[n+](C)c2c(O)nc(N)nc21 [m2^7,2′-OGpppG] | 2.58 ± 0.15 h | 68.9 ± 0.4% | 78.6 ± 2.4% | 79.7 ± 7.5% | 1.96 ± 0.43 | 1.81 ± 0.32 | −9.42 ± 0.02^b kcal·mol^−1 | –
Cn1c[n+]([C@@H]2O[C@H](COP(=O)(O)OP(=O)([O-])OP(=O)(O)OC[C@H]3O[C@@H](n4cnc5c(=O)[nH]c(N)nc54)[C@H](O)[C@@H]3O)[C@@H](O)[C@H]2O)c2nc(N)[nH]c(=O)c21 [m^7GpppG] | – | – | – | – | 1 | 1 | −9.35 ± 0.03^a kcal·mol^−1 | 9.4 ± 0.4 μM^−1 and 9.4 ± 0.4^a μM^−1
COC1C(O)[C@@H](COP(=O)(O)OP(=O)([S-])OP(=O)(O)OP(=O)(O)OC[C@H]2O[C@@H](n3cnc4c(=O)[nH]c(N)nc43)C(O)C2O)O[C@H]1n1c[n+](C)c2c(O)nc(N)nc21 (mixture of isomers) [m2^7,2′-OGppSppG D1D2, m2^7,2′-OGppSppG] | – | 57.9 ± 14.6% | 65.6 ± 18.0% | 71.6 ± 17.2% | 2.80 ± 0.83 | 2.51 ± 0.59 | −11.33 ± 0.02^c kcal·mol^−1 | 282 ± 12^c μM^−1

From publication PMC5175369 (Nucleic Acids Research, 2016)
